Results published in ChEMBL document CHEMBL1926583, “Synthesis and inhibitory activity of thymidine analogues targeting Mycobacterium tuberculosis thymidine monophosphate kinase” (Bioorg Med Chem, 2011).
Converted amounts (≈) assume the structure as drawn. The source made the active and inactive calls. The rule behind the calls is not given here.

Experiments:
[1] = molecular target: T1, Thymidylate kinase (Mycobacterium tuberculosis, UniProt P9WKE1); experiment: Competitive inhibition of Mycobacterium tuberculosis TMPK by Lineweaver-Burk analysis
T1 sequence (P9WKE1 whole entry): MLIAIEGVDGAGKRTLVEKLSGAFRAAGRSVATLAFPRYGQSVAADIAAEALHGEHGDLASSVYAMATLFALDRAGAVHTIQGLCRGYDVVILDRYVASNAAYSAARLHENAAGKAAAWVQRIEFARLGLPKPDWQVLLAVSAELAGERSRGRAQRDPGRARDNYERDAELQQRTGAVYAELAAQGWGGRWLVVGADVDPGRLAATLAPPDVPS
Procedure, shortened: (§1)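 Coupled spectrophotometric assay at 334 nm (NADH oxidation via pyruvate kinase/lactate dehydrogenase/NDP kinase). Buffer 50 mM Tris-HCl pH 7.4, 50 mM KCl, 2 mM MgCl2, 0.2 mM NADH, 1 mM phosphoenolpyruvate. ATP 0.5 mM and dTMP 0.05 mM held fixed; analogue 0.003–1.5 mM.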

[2] = molecular target: T2, Thymidylate kinase (Homo sapiens) (UniProt P23919); experiment: Competitive inhibition of human TMPK at 1 mM by Lineweaver-Burk analysis; procedure, shortened: as §1
T2 sequence (whole entry): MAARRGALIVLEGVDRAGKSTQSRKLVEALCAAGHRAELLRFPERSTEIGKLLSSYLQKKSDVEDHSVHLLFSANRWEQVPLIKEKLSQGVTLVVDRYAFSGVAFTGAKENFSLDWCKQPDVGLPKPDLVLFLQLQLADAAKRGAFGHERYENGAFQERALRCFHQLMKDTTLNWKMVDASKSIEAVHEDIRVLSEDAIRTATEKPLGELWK

[3] = Selectivity index, ratio of Ki for human TMPK to Ki for Mycobacterium tuberculosis TMPK
[4] = Antimycobacterial activity against Mycobacterium bovis BCG 1173P2 after 8 days by resazurin reduction assay; format: functional, Mycobacterium bovis BCG str. Pasteur 1173P2; settings: Mycobacterium tuberculosis variant bovis BCG, 192 h
Procedure, shortened: (§2)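 M. bovis BCG 1173P2 grown in 7H9 Middlebrook broth with 0.2% glycerol and 0.5% Tween-80. Compounds tested as serial 2-fold dilutions, with bacteria at 10^5 per mL. Incubated at 37 °C in humidified normal air for 8 days. Resazurin 0.01% (wt/vol) then added, followed by overnight incubation at 37 °C. Growth read as the OD difference 570 minus 630 nm (blue-to-pink change).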

[5] = molecular target: T3, Thymidylate kinase (Mycobacterium tuberculosis) (UniProt P9WKE1); experiment: Competitive inhibition of Mycobacterium tuberculosis TMPK at 0.05 mM by Lineweaver-Burk analysis; procedure, shortened: as §1
T3 sequence (whole entry): T1 sequence (P9WKE1 whole entry)

[6] = molecular target: T4, Thymidylate kinase (Homo sapiens, UniProt P23919); experiment: Competitive inhibition of human TMPK by Lineweaver-Burk analysis; procedure, shortened: as §1
T4 sequence (P23919 whole entry): T2 sequence (whole entry)

[7] = molecular target: T2, Thymidylate kinase (Homo sapiens); experiment: Competitive inhibition of human TMPK at 0.05 mM by Lineweaver-Burk analysis; procedure, shortened: as §1
[8] = test system: Mycobacterium bovis BCG str. Pasteur 1173P2; experiment: Antimycobacterial activity against Mycobacterium bovis BCG 1173P2 at 25 ug/mL after 8 days by resazurin reduction assay; format: functional; procedure, shortened: as §2

| SMILES | Ki [1] | also measured |
| --- | --- | --- |
| Cc1cn([C@H]2C[C@H](O)[C@@H](Cn3cc(-c4ccc(Cl)cc4)nn3)O2)c(=O)[nH]c1=O | 201 µM |  |
| Cc1cn([C@H]2C[C@H](NC(=S)Nc3ccc(Cl)c(C(F)(F)F)c3)[C@@H](CO)O2)c(=O)[nH]c1=O | 9.9 µM |  |
| Cc1cn([C@H]2C[C@H](n3nnnc3NCc3ccccc3)[C@@H](CO)O2)c(=O)[nH]c1=O | 2.3 µM | inhibition [2]: inactive; Ratio Ki [3]: > 100 |
| Cc1cn([C@@H]2C[C@H](O)[C@@H](Cn3cc(-c4ccc(Cl)cc4)nn3)O2)c(=O)[nH]c1=O | 9 µM |  |
| Cc1cn([C@@H]2C[C@H](O)[C@@H](CNC(=S)Nc3ccccc3)O2)c(=O)[nH]c1=S |  | MIC99 [4]: > 100 µg/mL; inhibition [5]: inactive |
| Cc1cn([C@@H]2C[C@H](n3cc(-c4ccc(Cl)cc4)nn3)[C@@H](CO)O2)c(=O)[nH]c1=O | 35 µM |  |
| Cc1cn([C@H]2C[C@H](NC(=O)Nc3ccc(Cl)c(C(F)(F)F)c3)[C@@H](CO)O2)c(=O)[nH]c1=O | 2.8 µM | Ki [6]: 95 µM; Ratio Ki [3]: 34 |
| Cc1cn([C@@H]2C[C@H](N=[N+]=[N-])[C@@H](CO)O2)c(=O)[nH]c1=O | 6 µM |  |
| Cc1cn([C@H]2C[C@H](n3cc(Cc4ccccc4)nn3)[C@@H](CO)O2)c(=O)[nH]c1=O | 2.7 µM | inhibition [2]: inactive; Ratio Ki [3]: > 100 |
| Cc1cn([C@H]2C[C@H](n3cc(-c4ccc(Cl)cc4)nn3)[C@@H](CO)O2)c(=O)[nH]c1=O | 2.1 µM |  |
| Cc1cn([C@H]2C[C@H](N=[N+]=[N-])[C@@H](CO)O2)c(=O)[nH]c1=S | ≥ 100 µM |  |
| Cc1cn([C@H]2C[C@H](n3cc(-c4ccc(Cl)cc4)nn3)[C@@H](CO)O2)c(=O)[nH]c1=S | 15 µM |  |
| Cc1cn([C@H]2C[C@H](O)[C@@H](CNC(=S)Nc3ccc(Cl)c(C(F)(F)F)c3)O2)c(=O)[nH]c1=O | 14.5 µM |  |
| Cc1cn([C@@H]2C[C@H](O)[C@@H](CNC(=S)Nc3ccc(Cl)c(C(F)(F)F)c3)O2)c(=O)[nH]c1=S | 0.17 µM | MIC99 [4]: 25 µg/mL (≈ 50.5 µM); inhibition [7]: inactive; inhibition [8]: 100%; Ratio Ki [3]: > 100 |
| Cc1cn([C@H]2C[C@H](n3cc(-c4ccccc4)nn3)[C@@H](CO)O2)c(=O)[nH]c1=O | 4.2 µM |  |
| Cc1cn([C@H]2C[C@H](Nc3nnnn3-c3ccc(Cl)c(C(F)(F)F)c3)[C@@H](CO)O2)c(=O)[nH]c1=O | 45 µM |  |
| Cc1cn([C@H]2C[C@H](O)[C@@H](CNc3nnnn3-c3ccc(Cl)c(C(F)(F)F)c3)O2)c(=O)[nH]c1=O | 73 µM |  |
